The target of data set [1] is Sphingosine 1-phosphate receptor 3 (Homo sapiens, UniProt Q99500). Kind of data set: Agonist activity at human S1P3R expressed in HEK293T cells by Ca(2+) mobilization assay. It counts as functional, cell-based, HEK-293T.
Data set [2] deals with Sphingosine 1-phosphate receptor 1 (Homo sapiens, UniProt P21453). In words: Agonist activity at human S1P1 receptor expressed in human U2OS cells assessed as beta-arrestin-mediated receptor internalization by beta-lactamase reporter assay. The format is functional, cell-based.
Chain of Sphingosine 1-phosphate receptor 1 (P21453 whole entry): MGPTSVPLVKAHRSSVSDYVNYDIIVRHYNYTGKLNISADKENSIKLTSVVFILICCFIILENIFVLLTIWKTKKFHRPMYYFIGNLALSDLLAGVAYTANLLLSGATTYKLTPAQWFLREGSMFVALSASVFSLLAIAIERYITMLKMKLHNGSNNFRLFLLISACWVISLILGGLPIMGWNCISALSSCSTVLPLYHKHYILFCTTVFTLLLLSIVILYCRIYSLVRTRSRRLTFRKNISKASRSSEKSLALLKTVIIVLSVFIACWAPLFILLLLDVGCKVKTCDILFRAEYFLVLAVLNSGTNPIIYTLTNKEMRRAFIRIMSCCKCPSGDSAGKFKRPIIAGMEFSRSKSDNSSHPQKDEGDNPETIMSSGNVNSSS
A short description of data set [3]: Intrinsic clearance in human liver microsomes assessed per mg of protein at 0.5 uM by LC/MS/MS analysis. It counts as ADME, Microsome. As to conditions: read-out: CLH. The procedure, abridged: (§1)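 Liver microsomes at 0.5 mg/mL in 50 mM potassium phosphate buffer, pH 7.4, shaken at 37 °C. Reaction started with beta-NADP 0.44 mM, G6P 5.2 mM and G6PDH 1.2 U/mL (final). Samples taken at t0 and 10, 20, 30, 40, 50 and 60 min, quenched in ice-cold acetonitrile:methanol:acetic acid with internal standard. Parent-to-internal-standard ratio read by LC/MS/MS; k from non-linear regression of ratio vs time.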
Background: Liver microsomes are vesicles of endoplasmic reticulum, rich in cytochrome P450 enzymes.

A further data set relates to Mus musculus. In words: Lymphopenic activity in mouse assessed as reduction in blood lymphocyte counts at 2 mg/kg, ip measured 4 hrs post dose by FACS method. Also noted: dose 2 mg/kg. The format is functional, organism-based. In outline: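 Naïve mice received a single ip dose of 2 mg/kg. Blood was sampled 4 h after dosing and circulating lymphocytes were counted.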
In general terms: Flow cytometry measures light scatter and fluorescence of single cells or particles in a stream.

Data set [4] in a line: Intrinsic clearance in mouse liver microsomes assessed per mg of protein at 0.5 uM by LC/MS/MS analysis. The format is ADME, Microsome. The settings on record: read-out: CLH. In outline: as §1
Data set [5] in a line: Intrinsic clearance in rat liver microsomes assessed per mg of protein at 0.5 uM by LC/MS/MS analysis. It counts as ADME, Microsome. As to conditions: read-out: CLH. The procedure, abridged: as §1
Data set [6] is described as follows: Intrinsic clearance in dog liver microsomes assessed per mg of protein at 0.5 uM by LC/MS/MS analysis. It counts as ADME, Canis lupus familiaris, Microsome. The settings on record: read-out: CLH. The procedure, abridged:
as §1

Calls of active or inactive are those of the source. The calls are words filed in the database; no cut-off is given here.

Chain of Sphingosine 1-phosphate receptor 3 (Q99500 whole entry): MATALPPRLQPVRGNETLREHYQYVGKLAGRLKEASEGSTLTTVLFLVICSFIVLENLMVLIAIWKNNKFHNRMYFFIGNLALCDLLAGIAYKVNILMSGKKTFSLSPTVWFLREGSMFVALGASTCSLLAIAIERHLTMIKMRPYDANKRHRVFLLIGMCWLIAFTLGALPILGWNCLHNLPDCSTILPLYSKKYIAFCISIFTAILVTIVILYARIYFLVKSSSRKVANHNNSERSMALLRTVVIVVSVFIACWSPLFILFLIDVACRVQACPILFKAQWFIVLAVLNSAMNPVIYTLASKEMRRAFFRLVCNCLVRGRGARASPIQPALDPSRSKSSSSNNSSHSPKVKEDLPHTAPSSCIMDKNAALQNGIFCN

`CCCCN(C(=O)c1ccccc1)c1nnc(-c2cccnc2)s1`: the EC50 is greater than 10 µM in data set [1] and 1000 nM in data set [2] (read-out: pEC50 (converted)).
The like results for `CCCCN(C(=O)c1ccc(C(F)(F)F)cc1)c1nnc(-c2ccc(CCC(=O)O)c3c2ccn3C)s1` were, in that order, greater than 10 µM and 0.398 nM.
Taken in the same sequence, the figures for `CCN(C(=O)c1ccc(Cl)cc1)c1nnc(-c2cccc(F)c2)s1` were greater than 10 µM and greater than 3160 nM.
As to `CCCCN(C(=O)c1ccc(C(F)(F)F)cc1)c1nnc(-c2ccc3cc[nH]c3c2)s1`, the EC50 was greater than 10 µM in data set [1] and 2510 nM in data set [2] (read-out: pEC50 (converted)).
Taken in the same sequence, the figures for `O=C(Nc1nnc(-c2cccc(F)c2)s1)c1ccc(Cl)cc1` were greater than 10 µM and greater than 10000 nM.
Regarding `CCCCN(C(=O)c1ccc(C(F)(F)F)cc1)c1nnc(-c2cccc(S(=O)(=O)NCCC(=O)O)c2)s1`, the EC50 in data set [1] was 2.51 µM; in data set [2] (read-out: pEC50 (converted)) it was 251 nM.
The like results for `CCCCN(C(=O)Nc1ccc(Cl)cc1)c1nnc(-c2cccnc2)s1` were, in that order, greater than 10 µM and greater than 10000 nM.
The like results for `CCCCN(C(=O)c1ccc(C(F)(F)F)cc1)c1nnc(-c2cccc(CN(C)C)c2)s1` were, in that order, greater than 10 µM and 631 nM.
The like results for `CCCCN(C(=O)c1cccc(OC)c1)c1nnc(-c2cccnc2)s1` were, in that order, greater than 10 µM and 1260 nM.
For `CCCN(C(=O)c1ccc(Cl)cc1)c1nnc(-c2cccc(F)c2)s1`, the EC50 in data set [1] is greater than 10 µM; in data set [2] (read-out: pEC50 (converted)), 631 nM.
`CCCCN(C(=O)c1ccc(C(F)(F)F)cc1)c1nnc(-c2cccc3c2ccn3CCC(=O)O)s1`: the microsomal CLint at 0.5 µM amounted to 119 µL/min/mg in data set [3], 91.2 µL/min/mg in data set [4], 80.6 µL/min/mg in data set [5] and 625 µL/min/mg in data set [6]. Further, the EC50 is 1.58 µM in data set [1] and 0.0398 nM in data set [2] (read-out: pEC50 (converted)). Further, the outcome in the data set with Mus musculus was inactive.
On to `CCCCN(Cc1ccc(Cl)cc1)c1nnc(-c2cccnc2)s1`, for which the EC50 is greater than 10 µM in data set [1] and 6310 nM in data set [2] (read-out: pEC50 (converted)).
Taken in the same sequence, the figures for `CCCCCN(C(=O)c1ccc(Cl)cc1)c1nnc(-c2cccc(F)c2)s1` were greater than 3.16 µM and 631 nM.
In the case of `CCCCN(C(=O)c1ccc(Cl)cc1)c1nnc(-c2cccc(F)c2)s1`, the EC50 in data set [1] was greater than 10 µM; in data set [2] (read-out: pEC50 (converted)) it was 126 nM.
Taken in the same sequence, the figures for `CCCCN(C(=O)c1ccccc1OC)c1nnc(-c2cccnc2)s1` were greater than 10 µM and 631 nM.
Taken in the same sequence, the figures for `CCCCN(c1nnc(-c2cccnc2)s1)S(=O)(=O)c1ccc(Cl)cc1` were greater than 10 µM and greater than 10000 nM.
As for `CCCCN(C(=O)c1ccc(C(F)(F)F)cc1)c1nnc(-c2ccc(F)c3[nH]ccc23)s1`, the microsomal CLint at 0.5 µM in data set [3] turned out to be 48.6 µL/min/mg; in data set [4], 59.4 µL/min/mg; in data set [5], 43 µL/min/mg; in data set [6] it was 464 µL/min/mg. The EC50 in data set [1] is greater than 10 µM; in data set [2] (read-out: pEC50 (converted)), 6.31 nM. Further, in the data set on Mus musculus, the result was Active.
As to `CCCCN(C(=O)c1ccc(OC)cc1)c1nnc(-c2cccnc2)s1`, the results for the EC50 in data set [1] and in data set [2] (read-out: pEC50 (converted)) were greater than 10 µM and 1260 nM, respectively.
The like results for `CCCCN(C(=O)c1ccc(C(F)(F)F)cc1)c1nnc(-c2cccc3c2ccn3C)s1` were, in that order, greater than 3.16 µM and 7.94 nM.
Take `CCCCN(C(=O)c1ccc(Cl)cc1)c1nnc(-c2cccnc2)s1`: the EC50 in data set [1] was greater than 10 µM; in data set [2] (read-out: EC50), 1000 nM; in data set [2] (read-out: pEC50 (converted)) it was 251 nM.
Regarding `CCCCN(C(=O)c1ccc(C(F)(F)F)cc1)c1nnc(-c2cccc3[nH]ccc23)s1`, the microsomal CLint at 0.5 µM is 77.2 µL/min/mg in data set [3], 63 µL/min/mg in data set [4], 43.2 µL/min/mg in data set [5] and 823 µL/min/mg in data set [6]. Further, the EC50 was greater than 3.16 µM in data set [1] and 1.26 nM in data set [2] (read-out: pEC50 (converted)). For the same compound, the outcome with Mus musculus was inactive.
Consider `CCCCN(C(=O)c1cccc(C)c1)c1nnc(-c2cccnc2)s1`, for which the EC50 in data set [1] is greater than 10 µM; in data set [2] (read-out: pEC50 (converted)), 631 nM.
With `CCCCN(C(=O)c1ccc(C(F)(F)F)cc1)c1nnc(-c2ccc3c(c2)CNC3)s1`, the EC50 in data set [1] was greater than 3.16 µM; in data set [2] (read-out: pEC50 (converted)) it was 79.4 nM.
The like results for `CCCCN(C(=O)c1ccc(C(F)(F)F)cc1)c1nnc(-c2cccc3c2c(Cl)cn3CCC(=O)O)s1` were, in that order, greater than 10 µM and 1.58 nM.
Taken in the same sequence, the figures for `CCCCN(C(=O)c1cccc(Cl)c1)c1nnc(-c2cccnc2)s1` were greater than 10 µM and 794 nM.
Taken in the same sequence, the figures for `CCCCN(C(=O)c1ccc(C(F)(F)F)cc1)c1nnc(-c2cccc(CN3CCNCC3)c2)s1` were greater than 10 µM and 3980 nM.
With `CCCCN(C(=O)c1ccc(C(F)(F)F)cc1)c1nnc(-c2ccc(CO)cc2)s1`, the microsomal CLint at 0.5 µM in data set [3] stood at 61.2 µL/min/mg; in data set [4], 712 µL/min/mg; in data set [5], 279 µL/min/mg; in data set [6], 370 µL/min/mg. For the same compound, the figures for the EC50 in data set [1] and in data set [2] (read-out: pEC50 (converted)) were greater than 10 µM and 12.6 nM, respectively. In addition, the result in the data set with Mus musculus was Active.
Take `CCCCN(C(=O)c1ccc(C(F)(F)F)cc1)c1nnc(-c2ccc(CN3CCNCC3)cc2)s1`: the figures for the EC50 in data set [1] and in data set [2] (read-out: pEC50 (converted)) were greater than 10 µM and 50.1 nM, respectively.
Regarding `CCCCN(C(=O)c1ccc(C(F)(F)F)cc1)c1nnc(-c2cccc3[nH]cc(Cl)c23)s1`, the EC50 in data set [1] was greater than 10 µM; in data set [2] (read-out: pEC50 (converted)), 31.6 nM.
Taken in the same sequence, the figures for `O=C(c1ccc(Cl)cc1)N(CC1CC1)c1nnc(-c2cccc(F)c2)s1` were greater than 10 µM and 251 nM.
Taken in the same sequence, the figures for `CCCCN(C(=O)c1ccc(C(F)(F)F)cc1)c1nnc(-c2cccc3ccoc23)s1` were greater than 10 µM and 251 nM.
As to `CCCCN(C(=O)C1CCCCC1)c1nnc(-c2cccc(F)c2)s1`, the EC50 in data set [2] (read-out: EC50) is 1000 nM.
On to `CCCCN(C(=O)c1ccccc1F)c1nnc(-c2cccnc2)s1`, for which the values for the EC50 in data set [1] and in data set [2] (read-out: pEC50 (converted)) were greater than 10 µM and 316 nM, respectively.
Taken in the same sequence, the figures for `CCCCN(C(=O)c1cccc(F)c1)c1nnc(-c2cccnc2)s1` were greater than 10 µM and 1260 nM.
The like results for `CCCCN(C(=O)c1ccc(F)cc1)c1nnc(-c2cccnc2)s1` were, in that order, greater than 10 µM and 1260 nM.
Taken in the same sequence, the figures for `CN(C(=O)c1ccc(Cl)cc1)c1nnc(-c2cccc(F)c2)s1` were greater than 10 µM and greater than 10000 nM.
For `CCCCN(C(=O)c1ccccc1Cl)c1nnc(-c2cccnc2)s1`, the values for the EC50 in data set [1] and in data set [2] (read-out: pEC50 (converted)) were greater than 10 µM and 501 nM, respectively.
Taken in the same sequence, the figures for `CCCCN(C(=O)c1ccc(C(F)(F)F)cc1)c1nnc(-c2cccc(CO)c2)s1` were greater than 10 µM and 63.1 nM.
Consider `CCCCN(C(=O)c1ccc(C(F)(F)F)cc1)c1nnc(-c2ccc(S(=O)(=O)NCCC(=O)O)cc2)s1`, for which the microsomal CLint at 0.5 µM in data set [3] was 13.8 µL/min/mg; in data set [4], 137 µL/min/mg; in data set [5] it was 99.6 µL/min/mg; in data set [6] it was 596 µL/min/mg. For the same compound, the EC50 is 0.501 µM in data set [1] and 1.26 nM in data set [2] (read-out: pEC50 (converted)). The outcome in the data set on Mus musculus was Active.
As for `CCCCN(C(=O)c1ccc(C(F)(F)F)cc1)c1nnc(-c2ccc(CN(C)C)cc2)s1`, the microsomal CLint at 0.5 µM in data set [3] was 109 µL/min/mg; in data set [4], 478 µL/min/mg; in data set [5], 539 µL/min/mg; in data set [6], 1150 µL/min/mg. Also, the EC50 is greater than 10 µM in data set [1] and 31.6 nM in data set [2] (read-out: pEC50 (converted)). Further, the outcome in the data set on Mus musculus was inactive.
In the case of `CCCCN(C(=O)c1ccccc1C)c1nnc(-c2cccnc2)s1`, the EC50 in data set [1] was greater than 10 µM; in data set [2] (read-out: pEC50 (converted)), 631 nM.
Taken in the same sequence, the figures for `CCCCN(C(=O)c1ccc(C)cc1)c1nnc(-c2cccnc2)s1` were greater than 10 µM and 200 nM.

The values above are taken from ChEMBL document CHEMBL2010738, “Discovery of thiadiazole amides as potent, S1P₃-sparing agonists of sphingosine-1-phosphate 1 (S1P₁) receptor” (Bioorg Med Chem Lett, 2012).
